# The source made the active and inactive calls. No cut-off for these calls is given here.
# How the values were obtained:
# [1] = target: T1, Proteinase-activated receptor 1 (Homo sapiens, UniProt P25116); assay: Inhibition of SFLLRN-NH2-stimulated PAR1-mediated platelet activation in […] assessed as surface expression of P-selectin after 20 mins by flow cytometry; set-up: species or system Plasma
# T1 sequence (P25116 whole entry): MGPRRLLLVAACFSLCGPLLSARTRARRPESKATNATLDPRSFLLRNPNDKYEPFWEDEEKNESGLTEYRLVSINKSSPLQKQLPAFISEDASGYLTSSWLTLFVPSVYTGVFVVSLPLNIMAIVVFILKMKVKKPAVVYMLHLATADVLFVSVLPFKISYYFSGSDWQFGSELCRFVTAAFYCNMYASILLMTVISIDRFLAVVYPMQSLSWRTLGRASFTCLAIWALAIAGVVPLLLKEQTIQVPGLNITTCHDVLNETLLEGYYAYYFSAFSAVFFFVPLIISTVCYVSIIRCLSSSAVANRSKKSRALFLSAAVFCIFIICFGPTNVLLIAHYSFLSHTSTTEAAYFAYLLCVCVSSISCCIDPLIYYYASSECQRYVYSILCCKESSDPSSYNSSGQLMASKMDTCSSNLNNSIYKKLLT
# [2] = target: T2, Proteinase-activated receptor 1 (Homo sapiens) (UniProt P25116); assay: Inhibition of SFLLRN-NH2-stimulated PAR1-mediated platelet activation in […] assessed as surface expression of P-selectin at 10 uM after 20 mins by flow cytometry; type: cell-based
# T2 sequence (whole entry): T1 sequence (P25116 whole entry)
# [3] = target: cGMP-inhibited 3',5'-cyclic phosphodiesterase 3A (Homo sapiens) (UniProt Q14432); assay: Inhibition of PDE3A
# Sequence of cGMP-inhibited 3',5'-cyclic phosphodiesterase 3A (Homo sapiens) (Q14432 whole entry): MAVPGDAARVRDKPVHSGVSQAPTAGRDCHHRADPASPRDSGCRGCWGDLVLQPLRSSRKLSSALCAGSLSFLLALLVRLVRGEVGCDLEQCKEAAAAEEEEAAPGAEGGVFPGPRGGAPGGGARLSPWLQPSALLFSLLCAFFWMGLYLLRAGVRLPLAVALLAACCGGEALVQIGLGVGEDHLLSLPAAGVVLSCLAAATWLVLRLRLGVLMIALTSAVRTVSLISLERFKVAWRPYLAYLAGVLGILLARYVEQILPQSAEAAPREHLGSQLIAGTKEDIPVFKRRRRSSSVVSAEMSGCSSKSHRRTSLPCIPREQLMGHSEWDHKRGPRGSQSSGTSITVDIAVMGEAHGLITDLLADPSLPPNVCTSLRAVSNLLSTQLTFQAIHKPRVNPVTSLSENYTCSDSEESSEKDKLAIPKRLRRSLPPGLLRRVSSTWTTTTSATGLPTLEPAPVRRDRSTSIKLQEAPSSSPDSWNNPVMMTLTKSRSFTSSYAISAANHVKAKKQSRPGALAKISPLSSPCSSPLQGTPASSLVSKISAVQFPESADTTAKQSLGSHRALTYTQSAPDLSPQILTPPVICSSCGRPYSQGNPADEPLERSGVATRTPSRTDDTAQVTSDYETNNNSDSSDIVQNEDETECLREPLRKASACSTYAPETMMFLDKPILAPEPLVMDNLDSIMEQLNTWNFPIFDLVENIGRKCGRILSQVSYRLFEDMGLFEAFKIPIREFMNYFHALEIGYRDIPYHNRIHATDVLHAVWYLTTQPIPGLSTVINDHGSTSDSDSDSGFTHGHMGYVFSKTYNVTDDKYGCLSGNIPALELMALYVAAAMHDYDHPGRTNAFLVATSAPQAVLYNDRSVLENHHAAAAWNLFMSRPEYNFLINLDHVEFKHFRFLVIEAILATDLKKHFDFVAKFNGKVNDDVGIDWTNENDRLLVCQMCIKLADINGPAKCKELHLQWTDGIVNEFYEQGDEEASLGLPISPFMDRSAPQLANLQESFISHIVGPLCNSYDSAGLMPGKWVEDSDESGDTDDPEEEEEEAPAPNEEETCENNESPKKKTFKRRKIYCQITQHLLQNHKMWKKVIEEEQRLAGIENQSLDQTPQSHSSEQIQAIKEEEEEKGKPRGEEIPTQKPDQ
# [4] = Solubility of the compound in phosphate buffered saline; type: physicochemical; settings: buffer
# Plasma [5] = assay: Metabolic stability in human plasma assessed as compound remaining at 5 uM after 5 hrs; type: ADME, cell-free
# How it was run: (§1)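 Compound incubated in human or mouse plasma; stability reported as percent remaining after 5 h.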
# Plasma [6] = assay: Metabolic stability in mouse plasma assessed as compound remaining at 5 uM after 5 hrs; type: ADME, cell-free; how it was run: as §1
# Plasma [7] = assay: Plasma protein binding in human; type: ADME, cell-free
# [8] = target: T2, Proteinase-activated receptor 1 (Homo sapiens); settings: Plasma, 3 uM
# [9] = target: T2, Proteinase-activated receptor 1 (Homo sapiens); settings: Plasma, 3 uM; remark: listed apart in the source
# [10] = target: T2, Proteinase-activated receptor 1 (Homo sapiens); settings: Plasma, 3 uM; remark: listed apart in the source
# [11] = target: T2, Proteinase-activated receptor 1 (Homo sapiens); settings: Plasma, 3 uM; remark: listed apart in the source
# [12] = target: T2, Proteinase-activated receptor 1 (Homo sapiens); settings: 3 uM
# [13] = target: T2, Proteinase-activated receptor 1 (Homo sapiens); settings: 3 uM; remark: listed apart in the source
# [14] = target: T2, Proteinase-activated receptor 1 (Homo sapiens); settings: 3 uM; remark: listed apart in the source
# [15] = target: T2, Proteinase-activated receptor 1 (Homo sapiens); settings: 3 uM; remark: listed apart in the source
# [16] = target: T2, Proteinase-activated receptor 1 (Homo sapiens); settings: 3 uM; remark: listed apart in the source
structure (smiles),measurement,setting,value
CCCC(=O)Nc1cccc(NC(=O)c2ccccc2Br)c1,IC50,[1],260 nM
same,inhibition,[2],> 99%
same,inhibition,[3],inactive
same,solubility,[4],40 µM
same,Stability,Plasma [5],80%
same,Stability,Plasma [6],2%
same,PPB,Plasma [7],97%
same,inhibition,[8],inactive
same,inhibition,[9],inactive
same,inhibition,[10],inactive
same,inhibition,[11],inactive
same,inhibition,[12],Active
same,inhibition,[13],Active
same,inhibition,[14],inactive
same,inhibition,[15],inactive
same,inhibition,[16],inactive

# Reference: ChEMBL document CHEMBL2046322, “Discovery of 1,3-Diaminobenzenes as Selective Inhibitors of Platelet Activation at the PAR1 Receptor” (ACS Med Chem Lett, 2012)
